Data taken from ChEMBL document CHEMBL2157876, “Identification of a 2-phenyl-substituted octahydrobenzo[f]quinoline as a dopamine D₃ receptor-selective full agonist ligand” (Bioorg Med Chem, 2012).

Tests used:
D(3) dopamine receptor [1] = target: T1, D(3) dopamine receptor (Homo sapiens, UniProt P35462); test: Displacement of [3H]-N-methylspiperone from human dopamine D3 receptor expressed in HEK293 cells after 30 mins by scintillation counting; assay type: cell-based
D(1A) dopamine receptor = D(1A) dopamine receptor (Homo sapiens, UniProt P21728); test: Displacement of [3H]-SCH-23390 from human dopamine D1 receptor expressed in HEK293 cells after 30 mins by scintillation counting; assay type: cell-based
Chain of D(1A) dopamine receptor (P21728 whole entry): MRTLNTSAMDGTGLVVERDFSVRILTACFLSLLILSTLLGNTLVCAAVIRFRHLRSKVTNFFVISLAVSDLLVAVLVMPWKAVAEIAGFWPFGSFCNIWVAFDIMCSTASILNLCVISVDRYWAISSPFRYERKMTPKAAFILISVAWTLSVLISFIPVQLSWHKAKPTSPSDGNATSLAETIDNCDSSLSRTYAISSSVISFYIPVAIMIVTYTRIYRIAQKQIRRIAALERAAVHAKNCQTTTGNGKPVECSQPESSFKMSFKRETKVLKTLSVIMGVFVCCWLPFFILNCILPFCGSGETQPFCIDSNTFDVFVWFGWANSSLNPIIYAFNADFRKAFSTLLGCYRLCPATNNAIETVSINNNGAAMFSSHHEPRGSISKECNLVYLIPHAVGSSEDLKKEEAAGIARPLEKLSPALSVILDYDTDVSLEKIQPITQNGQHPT

[2] = Displacement of [3H]-N-methylspiperone from dopamine D2 like receptor in pig striatal homogenates after 30 mins by scintillation counting; assay type: tissue-based, Sus scrofa
[3] = Displacement of [3H]-SCH-23390 from dopamine D1 like receptor in pig striatal homogenates after 30 mins by scintillation counting; assay type: tissue-based, Sus scrofa
Homo sapiens [4] = species on record: Homo sapiens; test: Selectivity ratio of Ki for human dopamine D3 receptor to Ki for human dopamine D2long receptor
Outline: (§1)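 Membranes from HEK293 cells transiently expressing human receptors: D1 at ~2840 fmol/mg, D2Long at ~2500 fmol/mg, D3 at ~1980 fmol/mg. Buffer 50 mM Tris, 4 mM MgCl2, pH 7.4. […] 5 µM (+)-butaclamol for nonspecific binding. 30 min at 37 °C, filtration, scintillation.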

D(2) dopamine receptor = D(2) dopamine receptor (Homo sapiens, UniProt P14416); test: Displacement of [3H]-N-methylspiperone from human dopamine D2long receptor expressed in HEK293 cells after 30 mins by scintillation counting; assay type: cell-based
Chain of D(2) dopamine receptor (P14416 whole entry): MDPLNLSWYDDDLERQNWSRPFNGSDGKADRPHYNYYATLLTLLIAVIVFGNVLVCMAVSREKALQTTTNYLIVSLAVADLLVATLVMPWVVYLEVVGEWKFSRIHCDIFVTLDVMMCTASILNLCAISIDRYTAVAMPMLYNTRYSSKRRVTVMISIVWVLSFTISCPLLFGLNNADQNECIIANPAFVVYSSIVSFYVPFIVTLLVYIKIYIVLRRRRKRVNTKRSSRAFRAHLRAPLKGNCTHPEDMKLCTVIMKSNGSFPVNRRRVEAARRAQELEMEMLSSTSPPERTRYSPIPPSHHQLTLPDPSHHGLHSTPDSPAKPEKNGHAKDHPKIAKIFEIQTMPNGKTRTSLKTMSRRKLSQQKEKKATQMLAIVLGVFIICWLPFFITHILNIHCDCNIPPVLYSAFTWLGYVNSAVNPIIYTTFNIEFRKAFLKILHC

Sus scrofa = species on record: Sus scrofa; test: Selectivity ratio of Ki for dopamine D2 like receptor in pig striatal homogenates to Ki for dopamine D1 like receptor in pig striatal homogenates; assay type: tissue-based
Outline: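 Porcine striatal homogenate in 50 mM HEPES, 4 mM MgCl2, pH 7.4. […] D2-like sites labelled with 0.2–0.4 nM [3H]N-methylspiperone plus 50 nM ketanserin to block 5-HT2A. Nonspecific binding with 5 µM (+)-butaclamol. 30 min at 37 °C, filtration, scintillation counting. Ki by Cheng-Prusoff from IC50. At least three experiments.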

Homo sapiens [5] = species on record: Homo sapiens; test: Selectivity ratio of Ki for human dopamine D3 receptor to Ki for human dopamine D1 receptor; outline: as §1
D(3) dopamine receptor [6] = target: T1, D(3) dopamine receptor; test: Agonist activity at dopamine D3 receptor in human U2OS-D3 cells assessed as EA-tagged beta-arrestin translocation after 1.5 hrs by luminescence based beta-galactosidase assay relative to dopamine; assay type: functional, cell-based

T1 sequence (P35462 whole entry): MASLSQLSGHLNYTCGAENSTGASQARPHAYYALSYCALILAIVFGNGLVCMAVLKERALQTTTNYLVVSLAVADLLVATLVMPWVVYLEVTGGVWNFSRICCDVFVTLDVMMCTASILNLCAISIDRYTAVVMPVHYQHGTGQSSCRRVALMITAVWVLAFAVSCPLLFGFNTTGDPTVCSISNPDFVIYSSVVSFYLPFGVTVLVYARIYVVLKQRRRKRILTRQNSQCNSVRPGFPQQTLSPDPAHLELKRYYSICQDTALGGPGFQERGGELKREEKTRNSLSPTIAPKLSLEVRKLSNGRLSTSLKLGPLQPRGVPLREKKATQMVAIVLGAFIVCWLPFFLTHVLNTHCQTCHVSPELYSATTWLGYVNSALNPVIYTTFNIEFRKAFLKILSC

Compound	Ki (D(3) dopamine receptor [1]) [nM]	Ki (D(1A) dopamine receptor) [nM]	Ki [2] [nM]	Ki [3] [nM]	Ratio Ki (Homo sapiens [4])	Ki (D(2) dopamine receptor) [nM]	Ratio Ki (Sus scrofa)	Ratio Ki (Homo sapiens [5])	Emax (D(3) dopamine receptor [6]) [%]
Oc1ccc2c(c1O)C[C@@H](c1ccccc1)[C@@H]1CCNC[C@@H]21	210	47	180	8.2					
CN1CCc2cc(Cl)c(O)cc2[C@@H](c2ccccc2)C1.O=C(O)/C(O)=C(/O)C(=O)O				0.31					
Oc1ccc([C@H]2CN[C@@H]3CCc4cc(O)c(O)cc4[C@H]3C2)cc1 (racemic)	50	550	14	490	10	490	34		
Oc1cccc([C@H]2CN[C@@H]3CCc4cc(O)c(O)cc4[C@H]3C2)c1 (racemic)			29	580			20		
Cc1ccc([C@H]2CN[C@@H]3CCc4cc(O)c(O)cc4[C@H]3C2)cc1 (racemic)			56	810			14		
Oc1cc2c(cc1O)[C@H]1C[C@@H](c3ccc(C(F)(F)F)cc3)CN[C@@H]1CC2 (racemic)			150	2370			16		
Oc1cc2c(cc1O)[C@H]1C[C@@H](c3ccccc3)CN[C@@H]1CC2 (racemic)			30	930			31		
CCCN1C[C@H](c2ccc(O)cc2)C[C@@H]2c3cc(O)c(O)cc3CC[C@H]21 (relative stereo)		921	10	630	145		61	840	103
Oc1cc2c(cc1O)[C@H]1c3ccccc3CN[C@@H]1CC2 (relative stereo) [DIHYDREXIDINE]			200						
